Wee1 stabilizer – Wee1 degradation inhibitors, primary screen, cell-based, HeLa, Wee1K328M-luciferase, luminescence; 220,000 compounds, 1.2% hits; HeLa Luc-Wee1K328M stability; 100% = proteasome inhibitor MG132 effect; Wee1-like protein kinase (Homo sapiens), P30291; reporter increase, % at 5 µM;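 active = activation above the mean of all tested compounds plus 3 SD, set per screening run, cut at about 8.8% in these data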;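 note: cells exposed to compound for 20 h before luminescence read; 0% = DMSO alone and 100% = MG132 at 30 µM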
Target sequence (P30291 whole entry K328M): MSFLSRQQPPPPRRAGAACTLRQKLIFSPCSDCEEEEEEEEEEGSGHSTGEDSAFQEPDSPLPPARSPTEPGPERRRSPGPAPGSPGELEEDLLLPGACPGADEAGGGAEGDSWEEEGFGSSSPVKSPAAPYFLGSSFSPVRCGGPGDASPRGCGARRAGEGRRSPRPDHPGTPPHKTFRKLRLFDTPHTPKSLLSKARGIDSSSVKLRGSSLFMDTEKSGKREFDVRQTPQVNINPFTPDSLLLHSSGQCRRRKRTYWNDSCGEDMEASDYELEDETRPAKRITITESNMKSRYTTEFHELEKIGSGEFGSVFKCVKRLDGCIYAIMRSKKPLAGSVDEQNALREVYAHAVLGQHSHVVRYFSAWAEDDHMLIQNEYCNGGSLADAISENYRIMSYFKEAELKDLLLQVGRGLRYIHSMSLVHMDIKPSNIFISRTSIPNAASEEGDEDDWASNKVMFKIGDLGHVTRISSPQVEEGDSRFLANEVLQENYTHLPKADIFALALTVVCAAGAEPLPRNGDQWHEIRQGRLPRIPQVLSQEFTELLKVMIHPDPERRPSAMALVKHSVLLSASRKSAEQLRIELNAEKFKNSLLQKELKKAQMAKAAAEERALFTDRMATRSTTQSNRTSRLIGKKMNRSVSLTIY
Pf gametocyte – late stage P. falciparum gametocyte viability inhibitors, primary screen, ATP luminescence, HTS; P. falciparum stage V gametocytes, 24 h; inhibition, % at 10.9 µM; 150,000 compounds, 0.065% hits; AID 743093, 2013;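 active = inhibition above the mean plus 3 SD of compounds within the control limits, set per campaign, cut at about 38% in these data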;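 note: 0% = DMSO wells and 100% = medium only without gametocytes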
L929 necroptosis – inhibitors of zVAD-triggered necroptosis, primary screen, L929 cells; AID 1377, 2008; L929 zVAD necroptosis rescue, ATP luminescence, 24 h; with zVAD 60 µM; viability rescue, % at 10 µM; 220,000 compounds, 0.38% hits;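 active = activation, scaled between plate controls, above about 75%, limit read from the data; inactive = activation under that limit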;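 note: 0% = zVAD with DMSO and 100% = DMSO alone without zVAD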
RBBP9 inh – human RBBP9 inhibitors, primary screen, biochemical, fluorescence polarization, FP-Rh probe, HTS. recombinant RBBP9. inhibition, % at 7.94 µM. 220,000 compounds, 0.2% hits. AID 1515, 2009;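 active = inhibition above the campaign mean of all tested compounds plus 3 SD, cut at about 14% in these data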;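 note: plate controls were DMSO wells with RBBP9 for no effect and wells lacking RBBP9 protein for full effect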
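Test system: recombinant human RBBP9; Timing: 30 min then 45 min, 25 °C; Detection: fluorescence polarization; Control set: RBBP9 with DMSO as uninhibited control, no-protein wells as full inhibition; Compound dosing: one concentration, 7.94 µM nominal, 0.794% DMSO; Probe or stimulus: FP-Rh activity-based probe, 375 nM before mixing.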
TNF death inh – inhibitors of TNF-alpha triggered necroptosis, primary screen, cell-based, Jurkat FADD-/-, single concentration. activation (protection from cell death), % at 10 µM. 220,000 compounds, 0.068% hits. AID 463075, 2010. Jurkat FADD-/- TNF necroptosis rescue, ATP luminescence, 24 h; 0 = TNF only, 100 = no-TNF cells;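 active = activation, meaning protection from cell death, of at least 50% relative to plate controls; inactive = activation below 50%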;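 note: necroptosis triggered by 40 ng/mL TNF-alpha added together with compound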
Calpain2 inh – inhibitors of pig calpain II, primary screen, biochemical, fluorogenic peptide substrate, 1536-well. 220,000 compounds, 0.37% hits. purified calpain II, 30 min. AID 1236, 2008. inhibition, % at 16 µM;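 active = inhibition above about 50%, limit read from the data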
Wee1 stab conf – Wee1 degradation inhibitors, confirmation, cell-based, HeLa, Wee1K328M-luciferase, luminescence, triplicate | shares compounds with Wee1 stabilizer | HeLa Luc-Wee1K328M degradation; vehicle 0%, proteasome-blocked wells 100% | activation, % at 5 µM | 1,100 compounds, 4% hits | AID 1410, 2008; in the data active = activation above about 8.9%
An asterisk follows results filed as active; i = inactive; / = no result shown. A selection: hits, their analogues and other compounds. The true share with any hit is near 2.1%.

SMILES | Wee1 stabilizer | Pf gametocyte | L929 necroptosis | RBBP9 inh | TNF death inh | Calpain2 inh | Wee1 stab conf
O=c1cc(NCc2ccccc2)nc2ccccn12 | 12* | / | 4 | -5 | 1 | -54 | 0
Cc1ccnc(NC(=O)CCCOc2cc(=O)n(C)c3ccccc23)c1 | 14* | 8 | 62 | -3 | -2 | -4 | 46*
Cc1ccc(C(=O)NNC(=S)NC(=O)COc2ccccc2)cc1 | 14* | -13 | -1 | -5 | -4 | 15 | 3
Cc1ccnc(N2CCC(C(=O)NNC(=O)c3ccccc3C)CC2)n1 | 1 | -3 | 0 | -3 | -1 | 1 | /
CCCCOC(=O)CSc1nc2ccccc2o1 | 12* | -11 | 0 | 6 | 1 | 19 | 3
O=c1cc(/C=C/c2ccccc2)oc2c1ccc1ccccc12 | 11* | 7 | 2 | -13 | 1 | -30 | 7
O=C(Nc1ccc(Cl)cn1)C1COc2ccccc2O1 (stereo not drawn) | 19* | 10 | 38 | -6 | 89* | -31 | 1
CC1=C(C(=O)OCC2CCCO2)C(c2ccc(Cl)cc2)NC(=O)N1 (stereo not drawn) | 12* | -9 | 1 | 5 | 1 | 3 | 1
CCOC(=O)CC(NC(=O)c1ccc(C)cc1)c1ccc(C)cc1 (stereo not drawn) | 14* | / | 0 | -9 | 1 | 9 | 2
Cc1nc(SCC(=O)N2CCCCCC2)c2c(=O)n(C)c(=O)n(CC(C)C)c2n1 | / | -17 | / | / | / | / | /
CC1(C)C(c2ccccc2)=NC(c2ccccc2)N1O (stereo not drawn) | 2 | -20 | 1 | -4 | -2 | -1 | /
C/C(Cc1ccccc1)=N/NC(=O)CNC(=O)C(c1ccccc1)c1ccccc1 | 11* | 19 | 3 | 4 | 1 | 19 | -3
COc1ccc(Nc2nc(N)nc(CSc3nccn3C)n2)cc1 | 12* | / | 8 | -10 | 1 | -27 | 1
O=C1N=C2N(CCN3CCCCC3)c3ccccc3N2/C1=C\c1ccc([N+](=O)[O-])s1 | / | -4 | / | / | / | / | /
C/C(=N\NC(=O)CCc1ccccc1)C1C(=O)c2ccccc2C1=O | 13* | -14 | 38 | -7 | 0 | 8 | -1
O=C(Nc1cc(-c2ccccc2)[nH]n1)c1ccccc1F | 3 | -3 | 71 | 7 | -7 | -4 | /
CC(=O)N(C)c1ccc(N=Nc2c(C)[nH]n(C(N)=S)c2=O)cc1 | 17* | / | 0 | -4 | -3 | 14 | 2
Cc1occc1C(=O)N/N=C/C(Br)=C\c1ccccc1 | 28* | 11 | 0 | -3 | 2 | 13 | 5
COc1ccc(N2CCN(C(c3ccc4ncccc4c3)c3nnnn3C(C)(C)C)CC2)cc1 (stereo not drawn) | 11* | -1 | 0 | 0 | 2 | 23 | 0
COC(=O)c1c(NS(=O)(=O)c2ccccc2)csc1C | -1 | -2 | 0 | -3 | 1 | -17 | /
CCCOc1ccc(S(=O)(=O)N2CCOCC2)cc1[N+](=O)[O-] | -1 | 14 | -1 | -5 | 0 | 12 | /
CC(=O)Oc1ccc(-c2csc(Nc3ccc(Cl)cn3)n2)cc1 | / | -4 | / | / | / | / | /
COc1ccc(C(=O)NCCNC(=O)c2ccc(OC)cc2)cc1 | / | -7 | / | / | / | / | /
CCc1cccc2c(C(=O)COC(=O)c3ccccc3)c[nH]c12 | 6 | 8 | 3 | -4 | 3 | -2 | /
O=C(CSc1nnc2ccccn12)c1ccc(Cl)cc1 | 7 | 4 | 0 | -2 | 0 | -35 | /
SMILES | Wee1 stabilizer | Pf gametocyte | L929 necroptosis | RBBP9 inh | TNF death inh | Calpain2 inh | Wee1 stab conf
CCOC(=O)c1ccccc1NC(=O)Nc1ccc(OC)c(OC)c1 | -3 | 19 | 1 | -1 | 0 | -13 | /
COCCCNC(=O)Nc1ccc(Br)cc1Cl | 11* | / | 0 | 1 | 1 | 3 | 4
COc1ccc(N2CCN(S(=O)(=O)c3cccc4cccnc34)CC2)cc1 | -1 | / | 1 | 3 | 0 | -24 | /
CC(=O)Nc1ccc(N2CCCCC2)cc1 | 12* | / | 0 | -4 | -1 | -26 | 2
O=C(Nc1cccc(C(F)(F)F)c1)Nc1ccc(N2CCCC2)c(S(=O)(=O)Nc2ccccc2Cl)c1 | -3 | -21 | 3 | 1 | -3 | 9 | /
Cc1ccc(NC(=S)NCC2CCN(C(C)c3ccccc3)C2)cc1C (stereo not drawn) | -1 | -51 | 0 | -3 | -5 | -7 | /
Cc1nc2ccccn2c1-c1csc(Nc2cccc(O)c2)n1 | 13* | / | 1 | -1 | -6 | -58 | 11*
CCc1cccc(CC)c1N(COC)C(=O)Cn1ccccc1=N | 13* | / | 0 | -2 | 2 | -18 | -2
Cc1ccc(S(=O)(=O)/C(C#N)=C/c2c(N3CCC(C(N)=O)CC3)nc3ccccn3c2=O)cc1 | 0 | 3 | 0 | -6 | 1 | -5 | /
O=C(CN1CCN(C/C=C/c2ccccc2)CC1)Nc1cc([N+](=O)[O-])ccc1Cl | 0 | / | 0 | -5 | 2 | -28 | /
Cc1csc(NC(=O)C2COc3ccccc3O2)n1 (stereo not drawn) | 1 | -11 | 0 | -5 | 3 | -29 | /
COc1cccc(-c2noc(-c3ccc(Br)o3)n2)c1 | -2 | 19 | 0 | -13 | 0 | -13 | /
Cc1ccc(-c2nc(=S)c3c(n2Cc2ccco2)CCCC3)cc1 | 2 | / | -1 | -18 | 0 | 38 | /
CC(=O)c1ccc(N=Nc2ccc(C)cc2)cc1 | 24* | 1 | 0 | -9 | -1 | -3 | -4
Cc1cccc(-n2c(SCC(=O)O)nc3sc4c(c3c2=O)CCC4)c1 | 13* | -2 | 0 | -5 | 1 | -15 | 0
Cc1ccc(NS(=O)(=O)c2ccc(NS(=O)(=O)c3cccs3)cc2)cc1 | 11* | / | 0 | 12 | 1 | -3 | 0
CCN(CC)C(=O)COc1ccc(S(=O)(=O)N2CCCC2)cc1 | / | -4 | / | / | / | / | /
COc1ccc(OC)c2[nH]c(=O)c(CCNC(=O)CC(C)C)cc12 | 11* | -11 | 3 | -11 | 1 | -22 | 0
CCc1cccc(CC)c1N(COC)C(=O)Cn1nnc2ccccc21 | 0 | / | 0 | -1 | 1 | -13 | /
Cc1ccc(N(C(=O)CNC(=O)c2ccco2)C(C(=O)NC2CCCC2)c2cccnc2)cc1C (stereo not drawn) | 0 | / | 0 | -4 | -4 | -15 | /
Cc1ccc(N(CC(O)CN2C(=O)NC(C)(C)C2=O)S(=O)(=O)c2ccc(C)cc2)cc1 (stereo not drawn) | 13* | 1 | 0 | -3 | 1 | 13 | 0

Screens as filed in PubChem BioAssay.
